Like-named read-outs stand apart in the source and are kept apart here. Marks after values point to notes of the source that are not given here.
Assays:
MCF‐7 cells = assay: Senescence assay; type: cell-based; conditions: MCF‐7, 12‐day exposure, dose‐dependent
Summary of the method: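 MCF-7 cells grown at 37°C, 5% CO₂ in DMEM or RPMI-1640 with 10% FBS. Seeded in 6-well plates and exposed to the test compound at the indicated concentrations, or vehicle, for 12 days. Then stained with SA-β-galactosidase staining solution following the kit instructions. Stocks were 10 mmol/L in DMSO.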

ES‐2 = assay: cells; type: cell-based; conditions: Homo sapiens, ES-2, 144 h, read-out: Proliferation inhibition IC50 (mean ± SD)
SW620 = assay: cells; type: cell-based; conditions: Homo sapiens, SW-620, 144 h, read-out: Proliferation inhibition IC50 (mean ± SD)
in vivo = assay: in vivo; set-up: species or system female BALB/c nude mice
CDK3 = CDK3 (Homo sapiens, UniProt Q00526); assay: Enzymatic profiling, LANCE Ultra assay; type: biochemical
Sequence of CDK3 (Q00526 whole entry): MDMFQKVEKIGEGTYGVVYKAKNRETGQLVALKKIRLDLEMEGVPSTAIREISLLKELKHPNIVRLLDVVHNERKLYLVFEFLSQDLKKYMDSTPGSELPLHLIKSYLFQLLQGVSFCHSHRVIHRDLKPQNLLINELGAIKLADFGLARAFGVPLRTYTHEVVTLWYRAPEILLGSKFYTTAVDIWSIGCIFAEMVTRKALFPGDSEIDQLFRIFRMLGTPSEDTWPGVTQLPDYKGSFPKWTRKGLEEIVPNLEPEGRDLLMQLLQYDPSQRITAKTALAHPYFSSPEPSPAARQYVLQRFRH
Sequence of CDK3 (P24864 whole entry, further chain): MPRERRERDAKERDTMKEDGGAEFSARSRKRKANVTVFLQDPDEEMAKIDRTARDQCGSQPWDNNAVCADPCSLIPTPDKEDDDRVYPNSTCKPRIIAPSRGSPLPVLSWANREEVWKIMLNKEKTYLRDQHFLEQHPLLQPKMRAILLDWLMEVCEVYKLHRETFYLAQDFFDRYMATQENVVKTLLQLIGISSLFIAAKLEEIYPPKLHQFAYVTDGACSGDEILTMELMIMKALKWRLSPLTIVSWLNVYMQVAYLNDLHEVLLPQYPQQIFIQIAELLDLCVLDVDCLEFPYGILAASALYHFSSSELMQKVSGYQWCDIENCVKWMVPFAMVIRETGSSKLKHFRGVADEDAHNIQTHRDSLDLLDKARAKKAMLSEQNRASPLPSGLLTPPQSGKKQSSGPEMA

T‐47D = assay: cells; type: cell-based; conditions: Homo sapiens, T47D, 144 h, read-out: Proliferation inhibition IC50 (mean ± SD)
Colo‐205 xenograft = assay: Colo‐205 s.c. human tumor xenograft; type: in vivo, BALB/c nude mice; conditions: Colo‐205 s.c. xenograft, i.g., QD 14 d, 50 mg/kg
MCF‐7/ARO xenograft = assay: MCF‐7/ARO s.c. human tumor xenograft, single agents; type: in vivo, BALB/c nude mice; conditions: MCF‐7/ARO s.c. xenograft, i.g., QD 21 d, 150 mg/kg
HepG2 = assay: cells; type: cell-based; conditions: Homo sapiens, HepG2, 144 h, read-out: Proliferation inhibition IC50 (mean ± SD)
MCF‐7 = assay: cells; type: cell-based; conditions: Homo sapiens, MCF7, 144 h, read-out: Proliferation inhibition IC50 (mean ± SD)
LN‐18 = assay: cells; type: cell-based; conditions: Homo sapiens, LN-18, 144 h, read-out: Proliferation inhibition IC50 (mean ± SD)
[1] = tested on: ER/progesterone receptor+/HER2− advanced breast cancer; conditions: women, LY2835219 plus anastrozole or letrozole; cited from earlier work
MCF‐7/ARO = assay: cells; type: cell-based; conditions: 144 h, read-out: Proliferation inhibition IC50 (mean ± SD)
MV4‐11 xenograft = assay: MV4‐11 s.c. human tumor xenograft; type: in vivo, BALB/c nude mice; conditions: MV4‐11 s.c. xenograft, i.g., QD 20 d, 50 mg/kg
MCF‐7 xenograft = assay: MCF‐7 s.c. human tumor xenograft; type: in vivo, BALB/c nude mice; conditions: 50 mg/kg; for TGI: MCF‐7 s.c. xenograft, i.g., QD 21 d; for Mean tumor size: MCF‐7 xenograft, day 20 (vehicle 703 mm^3)
MV‐4‐11 = assay: cells; type: cell-based; conditions: Homo sapiens, MV4-11, 144 h, read-out: Proliferation inhibition IC50 (mean ± SD)
A549 = assay: cells; type: cell-based; conditions: Homo sapiens, A549, 144 h, read-out: Proliferation inhibition IC50 (mean ± SD)
[2] = tested on: Rb^Ser780 phosphorylation in MCF‐7 cells; assay: Western blot of Rb, p‐Rb Ser780 and cyclin D1; type: cell-based; conditions: MCF‐7, 24 h; for Rb^Ser780 phosphorylation and total Rb protein levels: dose‐dependent
Summary of the method: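 MCF-7 cells were treated with a range of test compound concentrations for 24 h, then lysed in buffer containing phosphatase inhibitors. Lysates were separated, transferred and probed for Rb, p-Rb Ser780 and cyclin D, with β-tubulin or β-actin as loading controls. Bands were detected by HRP luminol chemiluminescence.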

Calu‐3 = assay: cells; type: cell-based; conditions: Homo sapiens, Calu-3, 144 h, read-out: Proliferation inhibition IC50 (mean ± SD)
U87‐MG xenograft = assay: U87‐MG s.c. human tumor xenograft; type: in vivo, BALB/c nude mice; conditions: i.g., QD 18 d, 50 mg/kg
breast cancer = conditions: cited from earlier work
[3] = tested on: U87‐MG‐Luc human glioblastoma; assay: U87‐MG‐Luc human glioblastoma orthotopic model; type: in vivo, female BALB/c nude mice; conditions: for Median survival time (mean ± SEM): 75 mg/kg (vehicle 30 ± 1 d); for Increase life span: 75 mg/kg, compared with vehicle
Summary of the method: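 Female BALB/c nude mice, 6–8 weeks old, received 3 × 10⁵ U87-MG-Luc cells with 20% Matrigel. Cells were injected slowly into a skull hole about 2 mm right of the anterior fontanel and 1 mm ahead of the coronal. On day 8, mice were randomized by bioluminescence and dosed orally once daily. Survival was followed by Kaplan–Meier; life-span increase is relative to vehicle, with P by comparison to vehicle.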

[4] = tested on: ER+ metastatic breast cancer; conditions: patients, cited from earlier work
[5] = tested on: recurrent Rb‐positive glioblastoma; conditions: adult patients, phase II trial; cited from earlier work
[6] = female, BALB/c nude, mouse, in vivo, 75 mg/kg

In the case of CCN1CCN(Cc2ccc(Nc3ncc(F)c(-c4cc(F)c5nc(C)n(C(C)C)c5c4)n3)nc2)CC1 [LY2835219, abemaciclib], the “Cell senescence (SA‐β‐gal staining)” value (MCF‐7 cells) is reported as “could induce cell senescence”, the IC50 (ES‐2) is reported as 27.8 ± 10.3 nM and the IC50 (SW620) is reported as 283 ± 42.7 nM. For the same compound, the “Levels in the plasma and brain compared with SPH3643” value (in vivo; 24 hours after the final dose) was “markedly lower”, the Kp at 1.5 h (in vivo; [6]) was 0.26 ± 0.13 and the Kp at 24 h (in vivo; [6]) was 0.27 ± 0.08. For the same compound, the IC50 (CDK3) was 482 nM, the IC50 (T‐47D) was 672 ± 119 nM and the TGI (Colo‐205 xenograft) was 82^** %. The TGI (MCF‐7/ARO xenograft) was 67^** %, the IC50 (HepG2) was 82.3 ± 20.4 nM and the IC50 (MCF‐7) was 218 ± 8.7 nM. For the same compound, the IC50 (LN‐18) was 244 ± 3 nM, the “Objective response rate and PFS” value [1] was “significantly improved” and the IC50 (MCF‐7/ARO) was 327 ± 43.8 nM. For the same compound, the TGI (MV4‐11 xenograft) was 54^**, # %, the TGI (MCF‐7 xenograft) was 114% and the Mean tumor size (MCF‐7 xenograft) was 94 mm^3. For the same compound, the IC50 (MV‐4‐11) was 79.8 ± 35.3 nM, the IC50 (A549) was 264 ± 28.4 nM and the “Expression of cyclin D1” value [2] was “without significantly altering”. For the same compound, the “Rb^Ser780 phosphorylation and total Rb protein levels” value [2] was “significant decrease”, the IC50 (Calu‐3) was 1000 ± 30 nM and the TGI (U87‐MG xenograft) was 131^**,## %. For the same compound, the PFS (breast cancer; LY2835219 plus fulvestrant) was 16.4 months, the “Median survival time (mean ± SEM)” value [3] was 42 ± 2 days and the Increase life span [3] was 40.00%.

For N#Cc1ccc(C(c2ccc(C#N)cc2)n2cncn2)cc1 [Letrozole, letrozole], the “Disease‐free survival” value ([4]; letrozole single‐agent treatment) is given as 10.2 months.

In the case of CC(=O)c1c(C)c2cnc(Nc3ccc(N4CCNCC4)cn3)nc2n(C2CCCC2)c1=O [Palbociclib, palbociclib], the “Cell senescence (SA‐β‐gal staining)” value (MCF‐7 cells) is given as “could induce cell senescence”, the IC50 (ES‐2) is given as 53.4 ± 1.3 nM and the “Single‐agent efficacy” value [5] is given as “failed to achieve”. For the same compound, the IC50 (SW620) was 268 ± 36.8 nM, the IC50 (T‐47D) was 1120 ± 686 nM and the TGI (Colo‐205 xenograft) was 93^** %. For the same compound, the TGI (MCF‐7/ARO xenograft) was 67^** %, the IC50 (HepG2) was 60.6 ± 9 nM and the IC50 (LN‐18) was 112 ± 25.6 nM. The IC50 (MCF‐7/ARO) was 374 ± 48.7 nM, the “Disease‐free survival” value ([4]; palbociclib together with letrozole) was 20.2 months and the TGI (MV4‐11 xenograft) was 68^** %. For the same compound, the TGI (MCF‐7 xenograft) was 84%, the Mean tumor size (MCF‐7 xenograft) was 256 mm^3 and the IC50 (MV‐4‐11) was 43.1 ± 9.5 nM. The IC50 (A549) was 795 ± 34.5 nM, the “Expression of cyclin D1” value [2] was “without significantly altering” and the “Rb^Ser780 phosphorylation and total Rb protein levels” value [2] was “significant decrease”. The IC50 (Calu‐3) was > 10000 nM, the TGI (U87‐MG xenograft) was 96^** % and the “Median survival time (mean ± SEM)” value [3] was 35 ± 10 days. For the same compound, the Increase life span [3] was 16.67%.

For C[C@]12CC[C@@H]3c4ccc(O)cc4C[C@@H](CCCCCCCCC[S+]([O-])CCCC(F)(F)C(F)(F)F)[C@H]3[C@@H]1CC[C@@H]2O (stereo partly drawn) [fulvestrant], the PFS (breast cancer; fulvestrant alone) is given as 9.3 months.
